Data set [1] is described as follows: Cytotoxicity against human T47D cells after 48 hrs by sulforhodamine B assay. Type of data set: functional, cell-based. The method, boiled down: (§1)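 Cells grown in RPMI 1640 with 10% heat-inactivated FBS and 1% penicillin-streptomycin-amphotericin B at 37 °C, 5% CO2, passages 5–20. Plated at 10⁴ cells/well with 24 h recovery. Exposed to 5, 12, 25 and 50 μmol/L from DMSO stock (final DMSO <0.1%), triplicate wells, 48 h. TCA-fixed, SRB-stained, read by ELISA reader. IC50 fitted with Hill-type equation.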
Background: The SRB assay estimates cell density from bound dye.

Data set [2] deals with T47D. The data set can be described thus: Induction of apoptosis in human T47D cells assessed as decrease in Bcl2 level at IC50 relative to control. Type of data set: functional.
Data set [3] relates to T47D. Description: Induction of apoptosis in human T47D cells assessed as decrease in Bcl-xl level at IC50 relative to control. It counts as functional.
In data set [4] the test system is T47D. The data set can be described thus: Induction of apoptosis in human T47D cells assessed as increase in Bax/Bcl2 ratio at IC50 relative to control. It counts as functional.
Data set [5] can be described thus: Cytotoxicity against human 184A1 cells after 48 hrs by sulforhodamine B assay. Type of data set: toxicity, cell-based. The method, boiled down:
as §1

The target of data set [6] is T1, Aromatase (Homo sapiens, UniProt P11511).
T1 sequence (P11511 whole entry): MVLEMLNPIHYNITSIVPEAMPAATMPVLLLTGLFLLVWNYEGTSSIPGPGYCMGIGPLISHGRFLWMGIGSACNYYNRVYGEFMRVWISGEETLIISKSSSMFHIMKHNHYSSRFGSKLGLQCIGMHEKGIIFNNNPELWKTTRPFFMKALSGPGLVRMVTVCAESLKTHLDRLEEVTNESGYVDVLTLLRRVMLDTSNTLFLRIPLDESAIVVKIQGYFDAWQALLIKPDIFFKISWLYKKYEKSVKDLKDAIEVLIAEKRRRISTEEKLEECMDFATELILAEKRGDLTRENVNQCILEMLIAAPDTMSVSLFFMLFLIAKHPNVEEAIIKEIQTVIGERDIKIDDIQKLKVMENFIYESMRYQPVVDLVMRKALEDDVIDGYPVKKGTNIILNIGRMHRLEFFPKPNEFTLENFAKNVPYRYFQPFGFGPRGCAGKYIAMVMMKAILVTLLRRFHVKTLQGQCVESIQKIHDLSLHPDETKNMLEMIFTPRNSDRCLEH
Description: Inhibition of aromatase activity in human T47D cells after 24 hrs. It counts as cell-based. The method, boiled down: (§2)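 T47D cells in RPMI 1640 with 10% FBS and 1% penicillin-streptomycin, seeded at 1.2–1.8 × 10,000 cells/well in 100 µL medium plus 100 µL compound. Cells treated 24 h, including serial dilutions for IC50. Aromatase (CYP19A1) then measured with a human ELISA kit.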

Data set [7] in a line: Induction of apoptosis in human T47D cells assessed as upregulation of active caspase 3 level by immunoassay relative to letrozole. It counts as functional, cell-based.
In data set [8] the test system is T47D. The data set can be described thus: Induction of apoptosis in human T47D cells assessed as Bcl-xl level at IC50 (reference value: 754565 IU/ml). Type of data set: functional.
In data set [9] the test system is T47D. The data set can be described thus: Induction of apoptosis in human T47D cells assessed as Bcl2 level at IC50 (reference value: 568019 IU/ml). Type of data set: functional.
Data set [10] can be described thus: Cell cycle arrest in human T47D cells assessed as S phase accumulation at 9.2 uM by propidium iodide staining based cytometry (reference value: 17.14%). It counts as functional. The gist of the method: (§3)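 T47D cells exposed to test compound at 9.2 μM. Cells stained with propidium iodide per kit procedure and run on a DNA cytometer. PBMCs of known DNA content served as reference for DNA index. Percent of cells in G1, S and G2/M phases compared with untreated control.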

For data set [11], the system named is T47D. Description: Induction of apoptosis in human T47D cells assessed as Bax level at IC50 (reference value: 24.6 IU/ml). It counts as functional.
The nature of data set [12]: Cell cycle arrest in human T47D cells assessed as G2/M phase accumulation at 9.2 uM by propidium iodide staining based cytometry (reference value: 15.81%). It counts as functional. The gist of the method:
as §3

Data set [13] in a line: Induction of apoptosis in human T47D cells assessed as upregulation of active caspase 3 level at IC50 by immunoassay relative to control. It counts as functional, cell-based. The method, boiled down:
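Cells washed with PBS and lysed in extraction buffer with protease inhibitors (1 mL per 10⁷ cells). Lysate diluted just before assay. Active caspase-3 measured by human sandwich immunoassay with absorbance at 450 nm read within 30 min. Expressed as fold versus control cells.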

The nature of data set [14]: Induction of apoptosis in human T47D cells assessed as upregulation of caspase 8 at IC50 after 48 hrs by ELISA method relative to control. It counts as functional, cell-based. The gist of the method:
(§4)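 Cells grown in RPMI 1640 with 10% FBS at 37 °C, plated at 1.2–1.8 × 10,000 cells/well and exposed to compound for 48 h. Lysed in cell extraction buffer, diluted in standard diluent. Caspase-8 and caspase-9 measured separately by human ELISA, absorbance 450 nm. Fold versus control.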

Data set [15] can be described thus: Induction of apoptosis in human T47D cells assessed as upregulation of caspase 9 at IC50 after 48 hrs by ELISA method relative to control. It counts as functional, cell-based. The gist of the method:
as §4

Data set [16] deals with T1, Aromatase. Description: Inhibition of aromatase activity in human T47D cells at 100 uL after 24 hrs. Type of data set: cell-based. Also on record: concentration or dose not given beside the values. The method, boiled down:
as §2

Data set [17] has as its system T47D. The data set can be described thus: Induction of apoptosis in human T47D cells at 9.2 uM by propidium iodide staining based cytometry (reference value: 2.13%). Type of data set: functional.
Data set [18] can be described thus: Cell cycle arrest in human T47D cells assessed as G1 phase accumulation at 9.2 uM by propidium iodide staining based cytometry (reference value: 64.92%). It counts as functional. The gist of the method:
as §3

These results are taken from ChEMBL document CHEMBL3877287, “Analogue based drug design, synthesis, molecular docking and anticancer evaluation of novel chromene sulfonamide hybrids as aromatase inhibitors and apoptosis enhancers” (Eur J Med Chem, 2016).

In data set [1], `CN(C)/C=C/C(=O)c1cc2ccccc2oc1=O` gave an IC50 of 146 µM.

`Cc1cc(NS(=O)(=O)c2ccc(N/C=C\C(=O)c3cc4ccccc4oc3=O)cc2)nc(C)n1` displayed an IC50 in data set [1] of 100 µM.

For the molecule `O=C(/C=C\Nc1ccc(S(=O)(=O)Nc2ccnn2-c2ccccc2)cc1)c1cc2ccccc2oc1=O`, the values for the IC50 (in data set [1]; at Aromatase [6]) were 9.2 µM and 5.09 µM, respectively. Also, the “fold change (FC)” value in the data set with T47D [2] was 369; in the data set with T47D [3], 1965; in the data set with T47D [4] it was 33000; in data set [7], 3; in data set [13] it was 45; in data set [14] it was 40. The fold change (FC) in data set [15] amounted to 10. For the same molecule, half-maximal inhibition in data set [5] (IC50 at 48 h) was put at 184 µM. Also, the Activity with T47D [8] is 384 IU/ml; in the data set with T47D [9], 1540 IU/ml; in [10], 14.6%; in the data set on T47D [11], 402127 IU/ml; in [12], 44.5%; in the data set with T47D [17], 31.7%. For the same molecule, in data set [18], the Activity turned out to be 9.2%. The “inhibition (INH)” value against Aromatase [16] amounted to 70%.

In the case of `O=C(C=CNc1ccc(S(=O)(=O)c2ccc(NC=CC(=O)c3cc4ccccc4oc3=O)cc2)cc1)c1cc2ccccc2oc1=O`, the midpoint of inhibition in data set [1], the IC50, lay at 70.3 µM.

For the molecule `COc1cccc2c1C(=O)c1c(O)c3c(c(O)c1C2=O)C[C@@](O)(C(=O)CO)C[C@@H]3O[C@H]1C[C@H](N)[C@H](O)[C@H](C)O1` [DOXORUBICIN], in data set [1], it took 9.8 µM to reach half-maximal inhibition (IC50).

The molecule `Nc1ccc(S(=O)(=O)c2ccc(N/C=C\C(=O)c3cc4ccccc4oc3=O)cc2)cc1` showed an IC50 in [1] of 91.9 µM.

With `COc1cc(NS(=O)(=O)c2ccc(N/C=C\C(=O)c3cc4ccccc4oc3=O)cc2)nc(OC)n1`, in [1], 37.8 µM corresponded to half-maximal inhibition (IC50). The “inhibition (INH)” value against Aromatase [16] came to 44%.

`Cc1cc(NS(=O)(=O)c2ccc(N/C=C\C(=O)c3cc4ccccc4oc3=O)cc2)on1`: the IC50 in data set [1] was 75.6 µM. Further, the “inhibition (INH)” value against Aromatase [16] came to 28%.

In [1], `N=C(N)NS(=O)(=O)c1ccc(N/C=C\C(=O)c2cc3ccccc3oc2=O)cc1` came in with an IC50 of 87.6 µM. For the same molecule, the “inhibition (INH)” value against Aromatase [16] is listed as 30%.

In data set [1], `Cc1cc(C)nc(NS(=O)(=O)c2ccc(N/C=C\C(=O)c3cc4ccccc4oc3=O)cc2)n1` yielded an IC50 of 62.2 µM. Further, on Aromatase [16], the “inhibition (INH)” value is 30%.

`Cc1noc(NS(=O)(=O)c2ccc(N/C=C\C(=O)c3cc4ccccc4oc3=O)cc2)c1C` yielded an IC50 in data set [1] of 68.4 µM. The “inhibition (INH)” value against Aromatase [16] came to 20%.

Take `COc1cnc(NS(=O)(=O)c2ccc(N/C=C\C(=O)c3cc4ccccc4oc3=O)cc2)nc1`: the IC50 stood at 8.8 µM in [1] and 6.07 µM against Aromatase [6]. Besides, the “fold change (FC)” value amounted to 819.65 in the data set with T47D [2]; 111.35 with T47D [3]; 5936 with T47D [4]; 1.3 in [7]; 20.6 in [13]; 21.8 in [14]. Moreover, in data set [15], the fold change (FC) came out at 9.91. 172 µM corresponded to half-maximal inhibition in data set [5] (IC50 at 48 h). The Activity is 6776 IU/ml in the data set on T47D [8], 693 IU/ml in the data set on T47D [9] and 176887 IU/ml in the data set with T47D [11]. Besides, at Aromatase [16], the “inhibition (INH)” value worked out at 81%.

`Cc1nnc(NS(=O)(=O)c2ccc(N/C=C\C(=O)c3cc4ccccc4oc3=O)cc2)s1` displayed an IC50 in data set [1] of 94 µM.

With `O=C(/C=C\Nc1ccc(S(=O)(=O)Nc2ccccn2)cc1)c1cc2ccccc2oc1=O`, the IC50 in data set [1] came out at 37.6 µM; at Aromatase [6] it was 12.5 µM. For the same molecule, at Aromatase [16], the “inhibition (INH)” value amounted to 65%.

With `NS(=O)(=O)c1ccc(N/C=C\C(=O)c2cc3ccccc3oc2=O)cc1`, the midpoint of inhibition in [1], the IC50, lay at 109 µM.

As for `O=C(/C=C\Nc1ccc(S(=O)(=O)Nc2ccc3cn[nH]c3c2)cc1)c1cc2ccccc2oc1=O`, the IC50 in data set [1] was determined as 96.5 µM.

With `O=C(/C=C\Nc1ccc(S(=O)(=O)Nc2ncccn2)cc1)c1cc2ccccc2oc1=O`, in data set [1], the IC50 came out at 75.2 µM. The “inhibition (INH)” value at Aromatase [16] worked out at 41%.

`Cc1ccnc(NS(=O)(=O)c2ccc(N/C=C\C(=O)c3cc4ccccc4oc3=O)cc2)n1`: the IC50 in data set [1] was determined as 24.5 µM; at Aromatase [6] it was 9.52 µM. Moreover, the “inhibition (INH)” value on Aromatase [16] is 67%.

Molecule `O=C(/C=C\Nc1ccc(S(=O)(=O)Nc2cnc3ccccc3n2)cc1)c1cc2ccccc2oc1=O` showed an IC50 in data set [1] of 86.9 µM.

As for `COc1ncnc(NS(=O)(=O)c2ccc(N/C=C\C(=O)c3cc4ccccc4oc3=O)cc2)c1OC`, the IC50 in [1] was 9.8 µM; at Aromatase [6], 4.66 µM. Also, the “inhibition (INH)” value against Aromatase [16] was determined as 69%.

A word on the IC50: it is the point on the concentration scale where inhibition reaches its midpoint.
